Experimental data from publication PMC5836847 (Clinical Pharmacology and Therapeutics, 2017).

Experiments:
[1] = Plasma pharmacokinetics of sildenafil and N-desmethyl-sildenafil; format: in vivo, human; conditions: for AUCinf, Intrasubject CV / AUClast, Intrasubject CV / Cmax, Intrasubject CV: fixed effect model, sacubitril/valsartan + sildenafil vs. sildenafil alone; for Tmax (median time to reach maximum concentration): single-dose oral administration of sildenafil; for AUC(0-t): AUClast
Outline: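 Male hypertensive patients received single oral sildenafil 50 mg alone (Day 1), then again on Day 8 with sacubitril/valsartan 400 mg q.d. at steady state. Plasma sildenafil and N-desmethyl-sildenafil were profiled after each dose. Outputs were AUCinf, AUClast, T1/2, Cmax and Tmax. Log-transformed parameters went into a fixed-effect model with subject and treatment as factors; combination was test, sildenafil alone reference. Output was back-transformed GMR with 90% CI.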

[2] = cited from earlier work
[3] = Plasma pharmacokinetics of sacubitril/valsartan analytes at steady state; format: in vivo, human; conditions: for AUCtau,ss, Intrasubject CV / Cmax,ss, Intrasubject CV: fixed effect model; for AUC / Cmax: male, human, oral, Mean ± SD; for AUC / Cmax / Tmax (time of peak concentrations): plasma; for AUC: AUCtau,ss, Sacubitril/valsartan alone (400 mg q.d., steady state, Day 7); for Cmax: Cmax,ss; for Tmax (time of peak concentrations): oral administration of sacubitril/valsartan, steady state
Outline: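 Male hypertensive patients took oral sacubitril/valsartan 400 mg q.d. on Days 3–7, with predose samples on Days 3–6. Plasma sacubitril, sacubitrilat and valsartan were profiled at steady state on Day 7 and on Day 8 with single-dose sildenafil 50 mg. Outputs were AUCtau,ss, Cmax,ss and Tmax,ss. Log-transformed parameters went into a fixed-effect model with subject and treatment as factors; combination was test, monotherapy reference. Output was back-transformed GMR with 90% CI.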

[4] = system: patients with mild-to-moderate hypertension; experiment: Safety assessments; format: in vivo, human; conditions: for safety and tolerability: single-dose sildenafil 50 mg, sacubitril/valsartan 400 mg q.d., coadministration
Outline: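 Adverse events were recorded across three sequential periods in male hypertensive patients: single oral sildenafil 50 mg (Day 1), sacubitril/valsartan 400 mg q.d. (Days 3–7), and both together (Day 8). Events were graded by intensity and by suspected relation to study drug. They were summarised by treatment and visit/time, as number and percentage of subjects by body system and treatment.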

[5] = system: patients with HFrEF; conditions: cited from earlier work
[6] = system: healthy subjects; conditions: 40 mg and 80 mg doses; cited from earlier work
[7] = cited from earlier work; remark: listed apart in the source
[8] = 200 mg twice daily or 400 mg q.d., healthy individuals; cited from earlier work
[9] = sacubitril/valsartan and warfarin coadministered; cited from earlier work
[10] = plasma, Sacubitril/valsartan + Sildenafil (Day 8)
[11] = plasma, Sildenafil alone (50 mg single dose, Day 1)
[12] = plasma, Sildenafil alone (Day 1)
[13] = coadministration of sacubitril/valsartan and sildenafil vs. sacubitril/valsartan alone
[14] = 400 mg, Sacubitril/valsartan alone (Day 7)
[15] = Sacubitril/valsartan + Sildenafil (Day 8)

| Compound | AUCinf, Intrasubject CV [1] | AUClast, Intrasubject CV [1] | Cmax, Intrasubject CV [1] | Tmax (median time to reach maximum concentration) ([1]; plasma) | decrease in Cmax [3, 13] | AUCtau,ss, Intrasubject CV [3] | Cmax,ss, Intrasubject CV [3] | AUC ([3]; 400 mg) | Cmax [3, 14] | Cmax [3, 15] | Tmax (time of peak concentrations) [3] | safety and tolerability [4] | further results |
| --- | --- | --- | --- | --- | --- | --- | --- | --- | --- | --- | --- | --- | --- |
| CCCc1nn(C)c2c(=O)[nH]c(-c3cc(S(=O)(=O)N4CCNCC4)ccc3OCC)nc12 [N‐desmethyl‐sildenafil] | 15.9% | 16.4% | 26.7% | 1 h |  |  |  |  |  |  |  |  | decrease in Cmax ([1]; coadministration of sildenafil and sacubitril/valsartan vs. sildenafil alone): 14%; AUCinf, Adjusted geometric mean [1, 10]: 305 ng·h/mL; AUClast, Adjusted geometric mean [1, 10]: 278 ng·h/mL; AUClast, Mean ± SD [1, 10]: 305 ± 133 ng·h/mL; Cmax, Adjusted geometric mean [1, 10]: 75.9 ng/mL; Cmax, Mean ± SD [1, 10]: 84.6 ± 39.3 ng/mL; AUCinf, Mean ± SD [1, 11]: 359 ± 157 ng·h/mL; Cmax, Mean ± SD [1, 11]: 95.1 ± 32.5 ng/mL; AUCinf, Adjusted geometric mean [1, 12]: 327 ng·h/mL; AUClast, Adjusted geometric mean [1, 12]: 297 ng·h/mL; AUClast, Mean ± SD [1, 12]: 331 ± 152 ng·h/mL; Cmax, Adjusted geometric mean [1, 12]: 88.4 ng/mL; terminal half-life (T1/2) ([1]; plasma, sildenafil administered alone): 5.3 ± 1.6 h; terminal half-life (T1/2) ([1]; plasma, sildenafil coadministered with sacubitril/valsartan): 6.2 ± 1.9 h; share of sildenafil's pharmacological effects accounted for [2]: 20%; plasma concentration relative to parent compound ([2]; relative to sildenafil): ~40%; potency relative to parent compound ([2]; relative to sildenafil): ~50% |
| CCOC(=O)[C@H](C)C[C@@H](Cc1ccc(-c2ccccc2)cc1)NC(=O)CCC(=O)O [Sacubitril] |  |  |  |  | 10% | 12.2% | 45.3% | 3400 ± 1000 ng·h/mL | 2470 ± 865 ng/mL | 2310 ± 1020 ng/mL | 0.5 h |  |  |
| C[C@H](C[C@@H](Cc1ccc(-c2ccccc2)cc1)NC(=O)CCC(=O)O)C(=O)O [Sacubitrilat] |  |  |  |  |  | 3.75% | 13% | 143000 ± 26300 ng·h/mL | 14900 ± 2250 ng/mL | 14000 ± 2420 ng/mL | 2.0 h |  |  |
| CCCc1nn(C)c2c(=O)[nH]c(-c3cc(S(=O)(=O)N4CCN(C)CC4)ccc3OCC)nc12 [Sildenafil] | 23.4% | 23.4% | 35.5% | 0.5 h |  |  |  |  |  |  |  | generally safe and well‐tolerated | suspected treatment-related AEs of moderate intensity ([4]; per study period): 1 AE; cardiac output ([5]; 50 mg sildenafil, patients with HFrEF): increased; safety and tolerability ([5]; sildenafil administered to patients with HFrEF): safe and well tolerated; half-life ([1]; male, human, plasma, oral, 50 mg): 3.7 ± 1 h; AUC(0-t) ([1]; male, human, plasma, oral, 50 mg, Mean ± SD, plasma, Sildenafil alone (Day 1)): 587 ± 270 ng·h/mL; AUC(0-t) ([1]; male, human, plasma, oral, Mean ± SD, plasma, Sacubitril/valsartan + Sildenafil (Day 8)): 612 ± 297 ng·h/mL; Cmax ([1]; male, human, plasma, oral, Cmax, Mean ± SD, plasma, Sacubitril/valsartan + Sildenafil (Day 8)): 189 ± 99.6 ng/mL; duration of BP-lowering effect postdosing [6]: 5 h |
| CCCCC(=O)N(Cc1ccc(-c2ccccc2-c2nnn[nH]2)cc1)[C@H](C(=O)O)C(C)C [Valsartan] |  |  |  |  | 39% | 28% | 32.6% | 33000 ± 12400 ng·h/mL | 5300 ± 1750 ng/mL | 3350 ± 1480 ng/mL | 2.0 h |  | intersubject variability in pharmacokinetic parameters [7]: 44%; decrease in AUC [3, 13]: 29% |
| Sacubitril/valsartan |  |  |  |  |  |  |  |  |  |  |  | generally safe and well‐tolerated | time to achieve steady-state levels [8]: 3 days; impact on the pharmacokinetics of the CYP2C9 substrate warfarin [9]: no impact |
